Key:
[1] = species: Bos taurus; assay: Inhibition of bovine liver arginase assessed as reduction in urea production at 100 uM using L-arginine as substrate after 60 mins in presence of MnCl2 by alpha-isonitrosopropiophenone reagent based spectrophotometric analysis relative to control
In short: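 Purified bovine liver arginase I (0.025 U/μL in Tris-HCl 50 mM pH 7.5 with 0.1% BSA) with 10 mM MnCl2 cofactor, inhibitor from DMSO stock diluted in water, and L-arginine (0.05 M, pH 9.7). Incubated 60 min at 37 °C. Acid quench, then α-isonitrosopropiophenone at 100 °C for 45 min, A550. Activity relative to solvent control; three experiments in duplicate, mean ± SEM.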

[2] = Inhibition of bovine liver arginase assessed as reduction in urea production using L-arginine as substrate after 60 mins in presence of MnCl2 by alpha-isonitrosopropiophenone reagent based spectrophotometric analysis; parameters: species or system Bos taurus
In short: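 Purified bovine liver arginase I with MnCl2 (10 mM) in Tris-HCl pH 7.5/BSA buffer, L-arginine substrate (0.05 M, pH 9.7). Inhibitors from 70 mM DMSO stocks, final 0.1–1000 μM in the well. 60 min at 37 °C, then urea read with α-isonitrosopropiophenone at 550 nm. IC50 taken from semilog plots of inhibition relative to solvent control; three experiments in triplicate, mean ± SEM.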

inhibition [1] [%] | IC50 [2] [µM] | SMILES
80 to 90 | 22.6 | Oc1cc(O)cc([C@@H]2c3c(/C=C/c4ccc(O)c(O)c4)cc(O)cc3O[C@H]2c2ccc(O)c(O)c2)c1
80 to 90 |  | OC[C@H]1O[C@@H](Oc2cc(/C=C/c3ccc(O)cc3)cc(O[C@@H]3O[C@H](CO)[C@@H](O)[C@H](O)[C@H]3O)c2)[C@H](O)[C@@H](O)[C@@H]1O
80 to 90 | 27.8 | Oc1ccc(/C=C/c2cc(O)cc3c2[C@H](c2cc(O)cc(O)c2)[C@@H](c2ccc(O)cc2)O3)cc1
80 to 90 | 12.2 | Oc1cc(O)cc([C@@H]2[C@@H](c3ccc(O)c(O)c3)c3cc(O)c(O)cc3[C@@H]3c4c(O)cc(O)cc4[C@@H]4c5c(cc(O)cc5[C@H]32)O[C@H]4c2ccc(O)c(O)c2)c1
80 to 90 | 12.6 | Oc1cc(O)cc(/C=C/c2ccc(O)c(O)c2)c1 [PICEATANNOL]
80 to 90 | 25.3 | Oc1ccc([C@H]2Oc3cc(O)cc([C@@H]4[C@H](c5cc(O)cc(O)c5)[C@@H](c5ccc(O)cc5)O[C@@H]4c4ccc(O)cc4)c3[C@@H]2c2cc(O)cc3c2[C@@H](c2cc(O)cc(O)c2)[C@H](c2ccc(O)c(O)c2)O3)cc1
 | 1.7 | N=C(NO)NCC[C@H](N)C(=O)O [NOR-NOHA]
80 to 90 |  | Oc1ccc([C@H]2Oc3cc(O)cc([C@@H]4[C@H](c5cc(O)cc(O)c5)[C@@H](c5ccc(O)cc5)O[C@@H]4c4ccc(O)cc4)c3[C@@H]2c2cc(O)cc3c2[C@@H](c2cc(O)cc(O)c2)[C@H](c2ccc(O)cc2)O3)cc1
80 to 90 | 182 | Oc1ccc([C@H]2c3c(O)cc(O)cc3[C@H]3c4c(cc(O)cc4[C@@H]2O)O[C@H]3c2ccc(O)cc2)cc1
